Screening results (PubChem)
NPY2 pot ag – NPY-Y2 potentiators or agonists, primary screen, cell-based; activation, % at 3.6 µM; cells expressing NPY-Y2, potentiator/agonist read-out; AID 1359, 2008; 0.45% of 220,000 active; Neuropeptide Y receptor type 2 (Homo sapiens), P49146; in the data active = activation above about 27%;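 also: cells stimulated with NPY near EC25 plus isoproterenol at EC100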
NPY-Y1 antag – NPY-Y1 receptor antagonists, primary screen, cell-based; HEK293-CNG Y1 cells, membrane potential fluorescence; NPY at EC95, then isoproterenol; inhibition, % at 3.6 µM; 1% of 200,000 active;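 active = inhibition above the campaign mean inhibition of all tested compounds plus 3 SD, cut at about 20% in these data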
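material = HEK293 cells with Y1 receptor plus CNG channel | also added = NPY 25 nM then isoproterenol 1 µM plus Ro 20-1724 25 µM | schedule = dye 3 h, compound 60 min room temperature, stimulation 45 min | measured by = membrane potential fluorescence | benchmarks = high control isoproterenol alone, low control NPY with isoproterenol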
EP2 mod – EP2 receptor modulators, cAMP readout, primary screen, cell-based, HTRF cAMP, PGE2 stimulation; Prostaglandin E2 receptor EP2 subtype (Homo sapiens), P43116; 0.83% of 260,000 active; EP2-expressing cells, cAMP HTRF FRET, PGE2 co-stimulation; induction, % at 25 µM;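 active = compounds whose cAMP rise, as percent of the full-agonist control response, exceeds 60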;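 also: rat C6 glioma line stably carrying human EP2 under a CMV promoter; the protocol text gives 20 µM as final concentration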
Target sequence (P43116 whole entry, looked up): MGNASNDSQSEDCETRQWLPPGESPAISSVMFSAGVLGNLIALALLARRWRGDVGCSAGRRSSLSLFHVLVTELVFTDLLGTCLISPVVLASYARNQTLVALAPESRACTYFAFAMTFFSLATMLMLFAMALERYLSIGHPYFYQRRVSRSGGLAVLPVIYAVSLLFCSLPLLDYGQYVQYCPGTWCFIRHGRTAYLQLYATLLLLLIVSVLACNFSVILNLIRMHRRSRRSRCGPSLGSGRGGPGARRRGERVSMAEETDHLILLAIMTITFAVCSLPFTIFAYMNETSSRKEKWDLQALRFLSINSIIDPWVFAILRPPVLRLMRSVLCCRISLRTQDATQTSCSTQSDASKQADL
PGE2 EP2 inh – human EP2 receptor antagonists, primary screen, TR-FRET cAMP, C6 glioma cells; C6 glioma cells expressing human EP2; cells stimulated with saturating PGE2; inhibition, % at 25 µM; 0.52% of 260,000 active; Prostaglandin E2 receptor EP2 subtype (Homo sapiens), P43116;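 active = percent inhibition above 40 after rounding to a whole number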;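 also: rat C6 glioma host cells with rolipram phosphodiesterase inhibitor present; the protocol text gives 20 µM as final concentration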
NPY Y2 blocker – NPY-Y2 receptor antagonists, primary screen, cell-based | Neuropeptide Y receptor type 2 (Homo sapiens), P49146 | NPY-Y2 expressing cells, antagonist mode | inhibition, % at 2.7 µM | 0.99% of 140,000 active; in the data active = inhibition above about 17%
NPY1 pot ag – NPY-Y1 receptor potentiators or agonists, primary screen, cell-based | Neuropeptide Y receptor type 1 (Homo sapiens), P25929 | NPY-Y1 expressing cells, potentiator/agonist activation | activation, % at 3.6 µM | 0.37% of 220,000 active | AID 1304, 2008; in the data active = activation above about 33%, passing the limit was not always enough;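 also: cells stimulated with NPY at EC10 then isoproterenol at EC100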
NPY1 antag ctr – NPY-Y1 receptor antagonists, selectivity check, counter-screen for NPY-Y2 antagonist project, cell-based | shares compounds with NPY Y2 blocker | cell-based NPY-Y1 antagonism counterscreen | inhibition, % at 3.6 µM | 19% of 710 active; in the data active = inhibition above about 20%;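 also: cells challenged with NPY then isoproterenol with cAMP sensed through a CNG channel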
NPY-Y2 ant conf – NPY-Y2 receptor antagonists, retest of hits, confirmation, HEK293-CNG cells, membrane potential fluorescence, triplicate; shares compounds with NPY Y2 blocker; HEK293 NPY-Y2 CNG channel; inhibition, % at 2.8 µM; 32% of 710 active;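 active = mean inhibition of triplicate wells above the hit cutoff set in the primary screen, cut at about 17% in these data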
EP2 confirm – cAMP induction in EP2, EP4, beta2-AR and parental cells, confirmation, counter-screen for EP2 modulator project, cell-based, five parallel assays, C6 glioma, HEK293; 47% of 1,300 active; calls only at 20 µM (by protocol); shares compounds with EP2 mod; cAMP HTRF induction; plus low (about EC15) PGE2 agonist;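 active = cAMP induction above 50% in the main assay while under 30% in all four parallel counter assays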;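 also: rat C6 glioma cells stably expressing human EP2 receptor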
Of the large screens only hits and unclear results are named; the others gave an inactive call (follow-up assays come after a bar, where shown). The list is not random: actives were taken first. Their share in the collection is about 2.8%.

CCCC(=O)Nc1ccccc1Sc1ncnc2scc(-c3ccccc3)c12	EP2 mod 68 | EP2 confirm inactive
Cc1ccc(S(=O)(=O)n2c3ccc(F)cc3c3nc(C)sc32)cc1	EP2 mod 95 | EP2 confirm active
CN(C)Cc1ccccc1Sc1cccc2ccccc12	EP2 mod 75, NPY Y2 blocker 22 | NPY1 antag ctr inactive | NPY-Y2 ant conf 21 | EP2 confirm active
CC(C)CCn1c(-c2nonc2N)nc2ccccc21	EP2 mod 70, NPY Y2 blocker 18 | NPY1 antag ctr inactive | NPY-Y2 ant conf inactive | EP2 confirm inactive
O=C(O)CCC/C=C\C[C@@H]1[C@@H](/C=C/[C@@H](O)COc2cccc(Cl)c2)[C@H](O)C[C@@H]1O	none
C=CCn1c(SCC(N)=O)nc(C)cc1=O	EP2 mod 68 | EP2 confirm inactive
COc1cc(/C=C2\SC(=Nc3ccc(O)cc3)NC2=O)cc(OC)c1O	none (no result: NPY Y2 blocker)
Cc1c(NC(=S)NC(=O)c2ccc(-c3ccc(Cl)cc3)o2)cccc1C(=O)O	EP2 mod 99 (no result: NPY Y2 blocker) | EP2 confirm active
Cc1noc(C)c1S(=O)(=O)N(C)CC(=O)NCc1ccccc1	none
Cc1ccc(OCCNC(=O)/C=C/c2ccccc2)cc1C	none
O=C(NC1CCCC1)C(c1ccsc1)N(C(=O)Cc1cccs1)c1ccccc1 (centres undefined)	none
C=CCC(=O)OCCCCCCOc1ccc(C(=O)O)cc1	EP2 mod 67 | EP2 confirm inactive
CCc1cc2ccccc2nc1SCC(=O)Nc1ccccc1F	none (no result: NPY2 pot ag, NPY-Y1 antag, NPY Y2 blocker, NPY1 pot ag)
Nc1ccc2nc(-c3ccccc3)[nH]c2c1	none
O=c1c2ccccc2c(-c2ccccc2)nn1Cc1c(Cl)cccc1Cl	EP2 mod 85 | EP2 confirm active
CCc1nn(CC(=O)NC2(c3ccc4c(c3)OCO4)CCCC2)c(=O)c2ccccc12	none (no result: NPY2 pot ag, NPY-Y1 antag, NPY Y2 blocker, NPY1 pot ag)
Cc1oc(-c2ccc(Cl)cc2)nc1CN1CCC(C(=O)N2CCc3ccccc3C2)CC1	none (no result: PGE2 EP2 inh)
C/C(CCC(C)C)=N\NC(=S)NCc1ccccc1	EP2 mod 66 (no result: NPY Y2 blocker) | EP2 confirm active
CCCc1cc(-c2n[nH]c(=S)n2C(C)c2ccccc2)cs1 (centres undefined)	EP2 mod 68, NPY Y2 blocker 20 | NPY1 antag ctr inactive | NPY-Y2 ant conf inactive | EP2 confirm active
O=C(CSCc1c(Cl)cccc1Cl)Nc1ccccc1-c1ccccc1	EP2 mod 75, NPY Y2 blocker 37 | NPY1 antag ctr inactive | NPY-Y2 ant conf 24 | EP2 confirm inactive
CN1CCc2nc3sc(C(=O)C45CC6CC(CC(C6)C4)C5)c(N)c3cc2C1	none (no result: PGE2 EP2 inh)
Cc1ccccc1/C=C/c1nc2ccccc2c(=O)n1CCc1ccccc1	EP2 mod 71, NPY Y2 blocker 23 | NPY1 antag ctr inactive | NPY-Y2 ant conf 29 | EP2 confirm active
CCOc1ccc(-c2nn3c(-c4ccccc4)nnc3s2)cc1	EP2 mod 65 | EP2 confirm active
Nc1nc(-c2ccc3ccccc3c2)cs1	none (no result: NPY Y2 blocker)
CCOC(=O)CN(C(=O)CSc1nnc(Cc2ccccc2)n1-c1ccc(C)cc1)c1ccccc1	none | EP2 confirm inactive
Cc1cccc(NC(=O)CSc2nnc3c4c(C)c(C)sc4nc(C(C)C)n23)c1C	none (no result: NPY2 pot ag, NPY-Y1 antag, NPY Y2 blocker, NPY1 pot ag)
